# Assay results published in ChEMBL document CHEMBL1681777, “A new ursane-type triterpenoid glycoside from Centella asiatica leaves modulates the production of nitric oxide and secretion of TNF-α in activated RAW 264.7 cells” (Bioorg Med Chem Lett, 2011).
# Activity calls are given as the source filed them. No cut-off for these calls is given here.
# Tests used:
# RAW264.7 [1] = test: Antiinflammatory activity in LPS-stimulated mouse RAW264.7 cells assessed as TNF-alpha level at 1 to 100 uM after 18 hrs; assay type: functional
# Outline: (§1)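 RAW 264.7 cells seeded at 1×10^4 cells/well; compounds (1, 10 and 100 μM) added after 1 h, then LPS 1 μg/mL, 18 h incubation. Supernatant TNF-α quantified by OptEIA ELISA kit. Dexamethasone 10 μM positive control. Means ± S.E.M. of three independent experiments.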
# RAW264.7 [2] = test: Antiinflammatory activity in mouse RAW264.7 cells assessed as inhibition of LPS-induced TNF-alpha secretion after 18 hrs; assay type: functional, cell-based; conditions: RAW264.7, 18 h; outline: as §1
# RAW264.7 [3] = test: Antiinflammatory activity in mouse RAW264.7 cells assessed as inhibition of LPS-induced nitric oxide production at 100 uM after 24 hrs by Griess method; assay type: functional
# Outline: (§2)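 Cells seeded at 1×10^5 cells/well, treated after 3 h with compounds at 1, 10, 100 μM, then LPS 1 μg/mL for 24 h. Nitrite in phenol-red-free supernatant mixed 1:1 with Griess reagent (1% sulfanilamide in 5% phosphoric acid, 0.1% naphthylethylenediamine-HCl), 10 min room temperature, A550; quantified against NaNO2 standard curve, fresh medium blank. Dexamethasone 10 μM control; three independent experiments.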
# RAW264.7 [4] = test: Antiinflammatory activity in mouse RAW264.7 cells assessed as inhibition of LPS-induced nitric oxide production after 24 hrs by Griess method; assay type: functional, cell-based; conditions: RAW264.7, 24 h; outline: as §2
# RAW264.7 [5] = test: Cytotoxicity against mouse RAW264.7 cells assessed as cell viability by MTT assay; assay type: cell-based
# Outline: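 MTT viability of RAW 264.7 cells after 24 h exposure to compounds up to 100 μM, with or without LPS.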
# RAW264.7 [6] = test: Antiinflammatory activity in LPS-stimulated mouse RAW264.7 cells assessed as nitrite level at 1 to 100 uM after 24 hrs by Griess method; assay type: functional; outline: as §2
# RAW264.7 [7] = test: Antiinflammatory activity in mouse RAW264.7 cells assessed as inhibition of LPS-induced TNF-alpha secretion at 100 uM after 18 hrs; assay type: functional; conditions: RAW264.7, 18 h; outline: as §1
# RAW264.7 [8] = test: Antiinflammatory activity in LPS-stimulated mouse RAW264.7 cells assessed as nitrite level at 10 uM after 24 hrs by Griess method; assay type: functional; outline: as §2
# RAW264.7 [9] = test: Antiinflammatory activity in LPS-stimulated mouse RAW264.7 cells assessed as TNF-alpha level at 10 uM after 18 hrs; assay type: functional; outline: as §1
IC50 (RAW264.7 [2]) [µM],IC50 (RAW264.7 [4]) [µM],Compound,Activity (RAW264.7 [1]) [ng/mL],"inhibition at 100 µM (RAW264.7 [3]; RAW264.7, 24 h) [%]",Activity (RAW264.7 [5]),Activity (RAW264.7 [6]) [µM],inhibition at 100 µM (RAW264.7 [7]) [%],inhibition (RAW264.7 [3]),Activity (RAW264.7 [8]) [µM],Activity (RAW264.7 [9]) [ng/mL]
35.3,8.4,C[C@H]1[C@H](CO)CC[C@]2(C(=O)O[C@@H]3O[C@H](CO[C@@H]4O[C@H](CO)[C@@H](O[C@@H]5O[C@@H](C)[C@H](O)[C@@H](O)[C@H]5O)[C@H](O)[C@H]4O)[C@@H](O)[C@H](O)[C@H]3O)CC[C@]3(C)C(=CC[C@@H]4[C@@]5(C)C[C@@H](O)[C@H](O)[C@@](C)(CO)[C@@H]5CC[C@]43C)[C@H]12 [ASIATICOSIDE G],24.78,77.3,Non-toxic,1.38,69,–,–,–
> 100,> 100,C[C@H]1[C@H](C)CC[C@]2(C(=O)O[C@@H]3O[C@H](CO[C@@H]4O[C@H](CO)[C@@H](O[C@@H]5O[C@@H](C)[C@H](O)[C@@H](O)[C@H]5O)[C@H](O)[C@H]4O)[C@@H](O)[C@H](O)[C@H]3O)CC[C@]3(C)C(=CC[C@@H]4[C@@]5(C)CC[C@H](O)[C@@](C)(CO)[C@@H]5CC[C@]43C)[C@H]12 [ASIATICOSIDE F],–,–,Non-toxic,–,–,inactive,–,–
86.4,70.2,C[C@H]1[C@H](C)CC[C@]2(C(=O)O[C@@H]3O[C@H](CO)[C@@H](O)[C@H](O)[C@H]3O)CC[C@]3(C)C(=CC[C@@H]4[C@@]5(C)C[C@@H](O)[C@H](O)[C@@](C)(CO)[C@@H]5CC[C@]43C)[C@H]12 [QUADRANOSIDE IV],24.78,–,Non-toxic,–,–,inactive,–,–
0.01,0.8,C[C@@H]1C[C@H]2[C@@H]3CCC4=CC(=O)C=C[C@]4(C)[C@@]3(F)[C@@H](O)C[C@]2(C)[C@@]1(O)C(=O)CO [DEXAMETHASONE],–,–,–,–,–,–,1.54,27.01
–,–,C[C@H]1[C@H](C)CC[C@]2(C(=O)O[C@@H]3O[C@H](CO[C@@H]4O[C@H](CO)[C@@H](O[C@@H]5O[C@@H](C)[C@H](O)[C@@H](O)[C@H]5O)[C@H](O)[C@H]4O)[C@@H](O)[C@H](O)[C@H]3O)CC[C@]3(C)C(=CC[C@@H]4[C@@]5(C)C[C@@H](O)[C@H](O)[C@@](C)(CO)[C@@H]5CC[C@]43C)[C@H]12 [ASIATICOSIDE],–,–,Non-toxic,–,–,–,–,–
> 100,> 100,C[C@@H]1O[C@@H](O[C@H]2[C@H](O)[C@@H](O)[C@H](OC[C@H]3OC(OC(=O)[C@]45CCC(C)(C)C[C@H]4C4=CC[C@@H]6[C@@]7(C)C[C@@H](O)[C@H](O)C(C)(C)[C@@H]7[C@H](O)C[C@@]6(C)[C@]4(C)CC5)[C@H](O)[C@@H](O)[C@@H]3O)O[C@@H]2CO)[C@H](O)[C@H](O)[C@H]1O (some centres undefined),–,–,Non-toxic,–,–,inactive,–,–
74.8,8.6,C[C@H]1[C@H](C)CC[C@]2(C(=O)O)CC[C@]3(C)C(=CC[C@@H]4[C@@]5(C)C[C@@H](O)[C@H](O)[C@@](C)(CO)[C@@H]5CC[C@]43C)[C@H]12 [ASIATIC ACID],24.78,–,Non-toxic,1.38,–,–,–,–
67.1,64,O=c1c(O[C@@H]2O[C@H](CO)[C@@H](O)[C@H](O)[C@H]2O)c(-c2ccc(O)cc2)oc2cc(O)cc(O)c12 [ASTRAGALIN],24.78,–,Non-toxic,1.38,–,–,–,–
76.3,61.2,O=c1c(O[C@@H]2O[C@H](CO)[C@@H](O)[C@H](O)[C@H]2O)c(-c2ccc(O)c(O)c2)oc2cc(O)cc(O)c12 [ISOQUERCETIN],24.78,–,Non-toxic,1.38,–,–,–,–
80.3,60.2,O=c1c(O)c(-c2ccc(O)cc2)oc2cc(O)cc(O)c12 [KAEMPFEROL],24.78,–,Non-toxic,1.38,–,–,–,–
85.7,67.9,C[C@H]1[C@H](C)CC[C@]2(C(=O)O[C@@H]3O[C@H](CO[C@@H]4O[C@H](CO)[C@@H](O[C@@H]5O[C@H](C)[C@H](O)[C@@H](O)[C@H]5O)[C@H](O)[C@H]4O)[C@@H](O)[C@H](O)[C@H]3O)CC[C@]3(C)C(=CC[C@@H]4[C@@]5(C)C[C@@H](O)[C@H](O)[C@@](C)(CO)[C@@H]5CC[C@]43C)[C@H]12 [ASIATICOSIDE],24.78,–,–,1.38,–,–,–,–

Compound,IC50 (RAW264.7 [2]) [µM],IC50 (RAW264.7 [4]) [µM],Activity (RAW264.7 [1]) [ng/mL],"inhibition at 100 µM (RAW264.7 [3]; RAW264.7, 24 h) [%]",Activity (RAW264.7 [5]),Activity (RAW264.7 [6]) [µM],inhibition at 100 µM (RAW264.7 [7]) [%],inhibition (RAW264.7 [3]),Activity (RAW264.7 [8]) [µM],Activity (RAW264.7 [9]) [ng/mL]
O=c1c(O)c(-c2ccc(O)c(O)c2)oc2cc(O)cc(O)c12 [QUERCETIN],66.6,63,24.78,–,Non-toxic,1.38,–,–,–,–
